Assay results: ChEMBL document CHEMBL2176921, “Nitazoxanide Disrupts Membrane Potential and Intrabacterial pH Homeostasis of Mycobacterium tuberculosis” (ACS Med Chem Lett, 2011)
Values after ≈ are worked out from the molar mass of the structure shown. Active and inactive are the calls of the source. The rule behind the calls is not given here.

What was measured:
[1] = tested on: Mycobacterium tuberculosis; experiment: Antitubercular activity against Mycobacterium tuberculosis H37Rv assessed as disruption of membrane potential at 0.4 ug/ml after 20 mins at pH 7.4 by DiOC2-based spectrofluorimetric analysis; format: functional, organism-based
In short: (§1)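 H37Rv grown to mid-log (OD580 ~0.6), resuspended to OD580 ~1.0 in 7H9 with 0.2% glycerol, 0.2% dextrose, 0.085% NaCl, 0.02% Tyloxapol at set pH (7.4, 5.5, 4.5; 5.5 also with 0.5 mM NaNO2). Compound added at 0.002–20 μg/mL final, then 15 μM DiOC2 for 20 min at room temperature, washed. Controls: CCCP 5 μM, rifampicin 0.4 μg/mL, DMSO. Red (488/610)/green (488/530) fluorescence ratio; triplicates, two experiments.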

[2] = tested on: Mycobacterium tuberculosis; experiment: Antitubercular activity against Mycobacterium tuberculosis H37Rv assessed as disruption of membrane potential at 5 uM after 20 mins at pH 7.4 by DiOC2-based spectrofluorimetric analysis; format: functional, organism-based; in short: as §1
[3] = tested on: Mycobacterium tuberculosis; experiment: Antitubercular activity against Mycobacterium tuberculosis H37Rv assessed as disruption of membrane potential at 0.002 to 20 ug/ml after 20 mins at pH 5.5 by DiOC2-based spectrofluorimetric analysis; format: functional, organism-based; in short: as §1
[4] = tested on: Mycobacterium tuberculosis; experiment: Antitubercular activity against Mycobacterium tuberculosis H37Rv assessed as disruption of membrane potential at 0.002 to 20 ug/ml after 20 mins at pH 4.5 by DiOC2-based spectrofluorimetric analysis; format: functional, organism-based; in short: as §1
[5] = tested on: Mycobacterium tuberculosis; experiment: Antitubercular activity against Mycobacterium tuberculosis H37Rv expressing pH sensitive ratiometric GFP assessed as reduction of intrabacterial pH at 0.002 to 20 ug/ml after 16 hrs at pH 7.5 by spectrofluorimetric analysis; format: functional, organism-based
In short: (§2)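 H37Rv carrying pH-sensitive ratiometric GFP plasmid, grown to mid-log (OD580 ~0.6), diluted to OD580 ~0.3 in 7H9 at pH 7.5, 6.5 or 5.5, with or without 0.5 mM NaNO2. Compound or DMSO exposure 16 h. Fluorescence at excitation 395/emission 510 and excitation 475/emission 510; intrabacterial pH inferred from the ratio of the two readings.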

[6] = tested on: Mycobacterium tuberculosis; experiment: Antitubercular activity against Mycobacterium tuberculosis H37Rv assessed as disruption of membrane potential after 20 mins at pH 7.4 by DiOC2-based spectrofluorimetric analysis; format: functional, organism-based; in short: as §1
[7] = tested on: Mycobacterium tuberculosis; experiment: Antitubercular activity against Mycobacterium tuberculosis H37Rv; format: functional
[8] = tested on: Mycobacterium tuberculosis H37Rv; experiment: Drug metabolism in Mycobacterium tuberculosis H37Rv assessed as tizoxanide formation at 1 to 10 fold MIC after 16 hrs by LC/MS analysis; format: ADME, organism-based; details: in vivo
[9] = tested on: Mycobacterium tuberculosis; experiment: Antitubercular activity against Mycobacterium tuberculosis H37Rv expressing pH sensitive ratiometric GFP assessed as reduction of intrabacterial pH after 16 hrs at pH 7.5 by spectrofluorimetric analysis; format: functional, organism-based; in short: as §2
[10] = tested on: Mycobacterium tuberculosis H37Rv; experiment: Drug uptake in Mycobacterium tuberculosis H37Rv at 1 to 10 fold MIC after 16 hrs by LC/MS analysis; format: ADME, organism-based; details: in vivo
[11] = tested on: Mycobacterium tuberculosis H37Rv; experiment: Drug metabolism in Mycobacterium tuberculosis H37Rv assessed as [13C]acetylation at 1 to 10 fold MIC after 16 hrs by LC/MS analysis; format: ADME, organism-based; details: in vivo

Compound: CO[C@H]1/C=C/O[C@@]2(C)Oc3c(C)c(O)c4c(O)c(c(/C=N/N5CCN(C)CC5)c(O)c4c3C2=O)NC(=O)/C(C)=C\C=C\[C@H](C)[C@H](O)[C@@H](C)[C@@H](O)[C@@H](C)[C@H](OC(C)=O)[C@@H]1C
- Activity [1]: inactive

Compound: N#CC(C#N)=NNc1cccc(Cl)c1
- Activity [2]: Active

Compound: O=C(Nc1ccc([N+](=O)[O-])cc1Cl)c1cc(Cl)ccc1O
- Activity [3]: Active
- Activity [4]: inactive
- Activity [5]: Active
- Activity [6]: Dose-dependent effect

Compound: CC(=O)Oc1ccccc1C(=O)Nc1ncc([N+](=O)[O-])s1 [NITAZOXANIDE]
- Activity [3]: Active
- MIC [7]: 1 µg/mL (≈ 3.25 µM)
- Activity [4]: inactive
- Drug metabolism [8]: Active
- Activity [9]: Dose-dependent effect
- Drug uptake [10]: Active
- Activity [6]: Dose-dependent effect

Compound: O=C(Nc1ncc([N+](=O)[O-])s1)c1ccccc1O [TIZOXANIDE]
- Drug metabolism [11]: Not Active
